This is an account of results in ChEMBL document CHEMBL1136904, “Histone deacetylase inhibitors with a primary amide zinc binding group display antitumor activity in xenograft model” (Bioorg Med Chem Lett, 2009).

In one series the target is Histone deacetylase 1 (Homo sapiens, UniProt Q13547). Briefly: Inhibition of C-terminal FLAG tagged HDAC1.
The next series deals with HeLa. In words: Antiproliferative activity against human HeLa cells after 72 hrs by celltiter-blue cell viability assay. Format: functional, cell-based. A digest of the protocol: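 72 h proliferation assay in HeLa cervical cancer cells, giving IC50; means of two or more experiments.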
Series [1] in a line: Intrinsic clearance in dog liver microsomes in presence of NADPH. Type of series: ADME, Canis lupus familiaris, Microsome. A digest of the protocol: (§1)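 Metabolic stability measured in liver microsomes (rat, human, dog) in the presence of NADPH. Intrinsic clearance expressed as µL/min/mg protein.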
A short description of series [2]: Intrinsic clearance in rat liver microsomes in presence of NADPH. Type of series: ADME, Microsome. In outline:
as §1

The nature of series [3]: Intrinsic clearance in human liver microsomes in presence of NADPH. Format: ADME, Microsome. A digest of the protocol:
as §1

The nature of series [4]: Intrinsic clearance in human microsomes in presence of UDPGA. Format: ADME, Microsome. In outline: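 Glucuronidation measured in human microsomes in the presence of UDPGA. Intrinsic clearance expressed as µL/min/mg protein.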
Series [5] has as its system Mus musculus. Briefly: Increase in histone acetylation in human HCT116 cells xenografted nude mouse at 100 mg/kg, ip measured for 24 hrs. The arrangement: dose 100 mg/kg. Format: functional, organism-based. To be noted: HCT-116. In outline:
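Target engagement in nude mice bearing HCT116 xenografts, 4 per group. Single ip dose of 100 mpk, with vehicle controls. Histone acetylation measured in tumor biopsies at time points after administration and reported as mean ± SEM.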

The target of a further series is Histone deacetylase 4 (Homo sapiens, UniProt P56524). In words: Inhibition of His-tagged HDAC4 catalytic domain expressed in Escherichia coli.
Histone deacetylase 4, sequence (P56524 whole entry, the tested form may be a part): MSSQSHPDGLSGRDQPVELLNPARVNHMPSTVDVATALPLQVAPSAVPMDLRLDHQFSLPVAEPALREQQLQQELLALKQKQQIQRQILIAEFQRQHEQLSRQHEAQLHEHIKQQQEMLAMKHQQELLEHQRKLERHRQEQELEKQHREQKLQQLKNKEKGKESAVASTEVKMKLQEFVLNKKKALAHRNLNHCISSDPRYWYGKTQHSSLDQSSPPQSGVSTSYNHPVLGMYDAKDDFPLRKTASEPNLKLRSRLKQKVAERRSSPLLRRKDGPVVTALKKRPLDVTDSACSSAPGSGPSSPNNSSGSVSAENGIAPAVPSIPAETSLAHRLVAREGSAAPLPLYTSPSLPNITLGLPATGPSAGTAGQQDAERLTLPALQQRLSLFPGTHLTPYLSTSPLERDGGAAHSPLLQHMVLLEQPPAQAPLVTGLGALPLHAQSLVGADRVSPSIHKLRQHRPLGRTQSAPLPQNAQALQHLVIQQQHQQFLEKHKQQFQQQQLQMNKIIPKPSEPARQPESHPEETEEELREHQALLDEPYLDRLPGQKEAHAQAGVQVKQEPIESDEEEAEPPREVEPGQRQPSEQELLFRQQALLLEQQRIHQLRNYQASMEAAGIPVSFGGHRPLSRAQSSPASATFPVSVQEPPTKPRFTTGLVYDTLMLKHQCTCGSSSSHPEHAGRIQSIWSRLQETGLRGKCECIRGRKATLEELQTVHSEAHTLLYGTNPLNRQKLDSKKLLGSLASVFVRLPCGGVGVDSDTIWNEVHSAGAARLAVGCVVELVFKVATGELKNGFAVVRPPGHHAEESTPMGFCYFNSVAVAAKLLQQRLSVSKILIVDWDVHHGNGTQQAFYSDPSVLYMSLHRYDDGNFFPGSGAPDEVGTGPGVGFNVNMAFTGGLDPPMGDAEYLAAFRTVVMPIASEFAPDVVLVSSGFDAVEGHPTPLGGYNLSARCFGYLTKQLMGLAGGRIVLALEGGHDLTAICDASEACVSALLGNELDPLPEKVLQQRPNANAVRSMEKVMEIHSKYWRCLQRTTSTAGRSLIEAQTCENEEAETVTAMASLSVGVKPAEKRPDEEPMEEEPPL
Series [6] relates to HCT-116. In words: Antiproliferative activity against human HCT116 cells after 72 hrs by celltiter-blue cell viability assay. Format: functional, cell-based. To be noted: HCT-116, 72 h.
A further series addresses Histone deacetylase 3 (Homo sapiens, UniProt O15379). In words: Inhibition of C-terminal FLAG tagged HDAC3.
The next series relates to A549. Briefly: Antiproliferative activity against human A549 cells after 72 hrs by celltiter-blue cell viability assay. Format: functional, cell-based. To be noted: A549, 72 h.
Series [7] has as its target T1, Protein deacetylase HDAC6 (Homo sapiens, UniProt Q9UBN7).
T1 sequence (Q9UBN7 whole entry): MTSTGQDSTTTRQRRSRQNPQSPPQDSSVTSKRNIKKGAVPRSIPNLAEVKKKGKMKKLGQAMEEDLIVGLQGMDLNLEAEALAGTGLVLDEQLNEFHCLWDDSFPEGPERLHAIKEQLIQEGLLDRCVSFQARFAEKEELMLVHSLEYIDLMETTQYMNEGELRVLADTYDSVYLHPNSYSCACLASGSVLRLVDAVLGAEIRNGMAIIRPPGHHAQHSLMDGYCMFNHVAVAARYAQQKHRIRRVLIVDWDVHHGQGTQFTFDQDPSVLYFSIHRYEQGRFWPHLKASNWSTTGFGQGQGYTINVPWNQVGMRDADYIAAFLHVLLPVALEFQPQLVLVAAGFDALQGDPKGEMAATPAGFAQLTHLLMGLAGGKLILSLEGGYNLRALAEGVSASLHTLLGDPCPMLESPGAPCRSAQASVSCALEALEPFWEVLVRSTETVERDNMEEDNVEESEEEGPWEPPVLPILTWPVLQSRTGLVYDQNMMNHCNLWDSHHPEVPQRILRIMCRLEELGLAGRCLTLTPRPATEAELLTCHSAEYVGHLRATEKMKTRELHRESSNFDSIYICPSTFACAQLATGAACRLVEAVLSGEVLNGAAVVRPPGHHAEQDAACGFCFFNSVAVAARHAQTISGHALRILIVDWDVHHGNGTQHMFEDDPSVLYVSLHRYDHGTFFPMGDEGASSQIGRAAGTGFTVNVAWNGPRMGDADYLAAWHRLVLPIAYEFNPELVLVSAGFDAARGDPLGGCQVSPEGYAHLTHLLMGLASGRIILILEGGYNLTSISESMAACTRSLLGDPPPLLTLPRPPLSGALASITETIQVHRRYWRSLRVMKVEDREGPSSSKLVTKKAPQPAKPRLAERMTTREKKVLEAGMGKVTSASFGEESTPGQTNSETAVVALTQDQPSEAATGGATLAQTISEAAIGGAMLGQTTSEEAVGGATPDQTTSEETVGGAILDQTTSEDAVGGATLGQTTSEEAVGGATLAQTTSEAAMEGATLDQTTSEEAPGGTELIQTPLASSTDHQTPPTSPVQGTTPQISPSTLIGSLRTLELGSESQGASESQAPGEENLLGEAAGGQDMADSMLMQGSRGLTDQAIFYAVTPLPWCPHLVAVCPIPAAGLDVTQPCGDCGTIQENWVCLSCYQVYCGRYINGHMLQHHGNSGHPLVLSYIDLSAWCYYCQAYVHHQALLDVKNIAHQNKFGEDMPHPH
Briefly: Inhibition of C-terminal FLAG tagged HDAC6.

Series [8] deals with Mus musculus. Briefly: Toxicity against human HCT116 cells xenografted nude mouse assessed as body weight loss at 100 mg/kg, ip administered once daily for 18 days. Format: organism-based, HCT-116. The arrangement: dose 100 mg/kg, route intraperitoneal. To be noted: in vivo, 432 h.
Another series concerns the target T2, Histone deacetylase 8 (Homo sapiens, UniProt Q9BY41).
T2 sequence (Q9BY41 whole entry): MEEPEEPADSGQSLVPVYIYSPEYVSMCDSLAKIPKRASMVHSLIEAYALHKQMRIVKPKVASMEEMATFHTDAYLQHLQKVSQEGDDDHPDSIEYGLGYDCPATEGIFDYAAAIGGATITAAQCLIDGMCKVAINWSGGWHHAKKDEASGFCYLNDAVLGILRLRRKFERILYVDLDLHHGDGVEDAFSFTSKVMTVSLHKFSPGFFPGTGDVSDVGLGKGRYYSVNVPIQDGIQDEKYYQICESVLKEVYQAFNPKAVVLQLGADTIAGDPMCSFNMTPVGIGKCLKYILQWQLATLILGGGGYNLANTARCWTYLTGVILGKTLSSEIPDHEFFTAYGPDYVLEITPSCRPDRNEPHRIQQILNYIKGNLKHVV
Briefly: Inhibition of His-tagged HDAC8 catalytic domain expressed in Escherichia coli.

The test system of series [9] is HCT-116. In words: Antitumor activity against human HCT116 cells xenografted nude mouse assessed as tumor growth inhibition at 100 mg/kg, ip administered once daily for 18 days relative to control. Type of series: functional. To be noted: HCT-116, ip, 432 h, route intraperitoneal, read-out: TGI. In outline:
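HCT116 human colon carcinoma xenografts in nude mice, 12 per group. Dosed intraperitoneally once daily for 18 days and compared with vehicle-treated animals. Tumor growth followed over time and reported as mean ± SEM.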

The target in another series is Histone deacetylase 2 (Homo sapiens, UniProt Q92769). In words: Inhibition of C-terminal FLAG tagged HDAC2.
Histone deacetylase 2, sequence (Q92769 whole entry): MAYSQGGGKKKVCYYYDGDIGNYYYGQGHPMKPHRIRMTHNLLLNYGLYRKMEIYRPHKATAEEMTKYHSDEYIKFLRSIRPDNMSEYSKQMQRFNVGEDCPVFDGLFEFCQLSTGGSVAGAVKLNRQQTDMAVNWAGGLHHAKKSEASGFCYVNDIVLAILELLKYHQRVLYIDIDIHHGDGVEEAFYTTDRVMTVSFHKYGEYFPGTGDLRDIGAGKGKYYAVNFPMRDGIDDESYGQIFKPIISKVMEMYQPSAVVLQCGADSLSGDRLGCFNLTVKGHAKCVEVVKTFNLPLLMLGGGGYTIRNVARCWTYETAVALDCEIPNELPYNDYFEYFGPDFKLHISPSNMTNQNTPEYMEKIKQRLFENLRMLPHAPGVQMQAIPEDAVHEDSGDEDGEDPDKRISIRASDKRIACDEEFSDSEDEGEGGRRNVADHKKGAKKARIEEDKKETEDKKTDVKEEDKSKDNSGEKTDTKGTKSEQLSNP
Series [10] is described as follows: Toxicity in ip dosed mouse assessed as maximum tolerated dose administered daily for 2 weeks. Format: organism-based. To be noted: in vivo. A digest of the protocol:
(§2)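 Preliminary tolerability study in mice, with intraperitoneal dosing once daily for 2 weeks. The maximum tolerated dose was defined as the dose giving no mortality and body weight loss below 5%.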

Series [11] has as its system Mus musculus. Briefly: Toxicity in mouse assessed as mortality at 100 mg/kg, ip administered daily for 2 weeks. Format: organism-based. The arrangement: dose 100 mg/kg, route intraperitoneal. To be noted: in vivo, 336 h. In outline: as §2
Series [12] concerns Mus musculus. Briefly: Toxicity in mouse assessed as body weight loss at 100 mg/kg, ip administered daily for 2 weeks. Set-up: dose 100 mg/kg, route intraperitoneal. To be noted: in vivo, 336 h. Type of series: organism-based. A digest of the protocol:
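Preliminary MTD study in mice. Intraperitoneal dosing once daily for 2 weeks, tracking mortality and body weight loss. Tolerated dose defined as no mortality and body weight loss below 5%.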

For series [13], the system named is Mus musculus. In words: Toxicity against human HCT116 cells xenografted nude mouse assessed as body weight loss at 150 mg/kg, ip administered once daily for 18 days. Format: organism-based, HCT-116. The arrangement: dose 150 mg/kg, route intraperitoneal. To be noted: in vivo, 432 h.

The source made the active and inactive calls. A value given as a limit tells only on which side of the number the result lay.

Histone deacetylase 1, sequence (Q13547 whole entry): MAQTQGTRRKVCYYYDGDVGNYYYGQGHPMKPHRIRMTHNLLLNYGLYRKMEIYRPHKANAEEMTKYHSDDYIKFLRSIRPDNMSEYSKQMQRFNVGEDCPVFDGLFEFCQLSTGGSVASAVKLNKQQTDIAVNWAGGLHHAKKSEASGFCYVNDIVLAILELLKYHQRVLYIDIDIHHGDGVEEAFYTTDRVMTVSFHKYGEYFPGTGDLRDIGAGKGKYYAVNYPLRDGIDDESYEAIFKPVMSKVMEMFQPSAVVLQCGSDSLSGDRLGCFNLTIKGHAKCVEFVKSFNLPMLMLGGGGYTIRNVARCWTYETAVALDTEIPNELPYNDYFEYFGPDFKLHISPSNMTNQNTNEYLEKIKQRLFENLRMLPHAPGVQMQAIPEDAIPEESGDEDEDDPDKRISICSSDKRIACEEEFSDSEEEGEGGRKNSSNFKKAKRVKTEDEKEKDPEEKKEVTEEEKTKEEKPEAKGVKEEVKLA
Histone deacetylase 3, sequence (O15379 whole entry): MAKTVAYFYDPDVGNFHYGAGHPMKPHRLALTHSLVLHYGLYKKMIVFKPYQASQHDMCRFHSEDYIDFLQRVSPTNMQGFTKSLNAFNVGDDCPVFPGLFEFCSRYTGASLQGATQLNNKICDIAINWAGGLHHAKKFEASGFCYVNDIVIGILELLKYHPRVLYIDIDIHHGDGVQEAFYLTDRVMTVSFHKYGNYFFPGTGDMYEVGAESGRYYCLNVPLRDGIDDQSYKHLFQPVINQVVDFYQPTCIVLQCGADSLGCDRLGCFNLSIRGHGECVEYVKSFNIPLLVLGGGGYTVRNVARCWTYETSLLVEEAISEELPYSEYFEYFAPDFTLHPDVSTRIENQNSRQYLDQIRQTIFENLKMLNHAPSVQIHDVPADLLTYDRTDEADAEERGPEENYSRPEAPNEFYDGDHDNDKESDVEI

For the compound `O=C(O)CCCCC[C@H](NS(=O)(=O)c1ccccc1[N+](=O)[O-])c1ncc(-c2ccc3ccccc3c2)[nH]1`, the IC50 at Histone deacetylase 1 was 19 nM; with HeLa, 6860 nM.
Taken in the same sequence, the figures for `CCC(=O)CCCCC[C@H](NC(=O)Cc1c(C)[nH]c2ccc(OC)cc12)c1ncc(-c2ccc3ccccc3c2)[nH]1` were 27 nM and 200 nM.
In the series with HeLa, `CCC(=O)CCCCC[C@@H]1NC(=O)[C@H]2CCCCN2C(=O)[C@H]([C@@H](C)CC)NC(=O)[C@H](Cc2cn(OC)c3ccccc23)NC1=O` [APICIDIN] returned an IC50 of 290 nM.
With `COc1ccc2[nH]c(C)c(CC(=O)N[C@@H](CCCCCC(=O)O)c3ncc(-c4ccc5ccccc5c4)[nH]3)c2c1`, the intrinsic metabolic clearance (microsomal CLint) in series [1] came to 3 µL/min/mg; in series [2], 177 µL/min/mg; in [3], 9 µL/min/mg; in series [4], 24 µL/min/mg. Moreover, the IC50 at Histone deacetylase 1 was 28 nM; with HeLa, 390 nM.
With `COc1ccc2[nH]c(C)c(CC(=O)N[C@@H](CCCCCC(=O)N(C)C)c3ncc(-c4ccc5ccccc5c4)[nH]3)c2c1`, the IC50 against Histone deacetylase 1 came to 170 nM; in the series with HeLa, 3800 nM.
The like results for `CCNC(=O)CCCCC[C@H](NC(=O)Cc1c(C)[nH]c2ccc(OC)cc12)c1ncc(-c2ccc3ccccc3c2)[nH]1` were, in that order, 66 nM and 2700 nM.
The like results for `COc1ccc2[nH]c(C)c(CC(=O)N[C@@H](CCCCCC(=O)NC(C)C)c3ncc(-c4ccc5ccccc5c4)[nH]3)c2c1` were, in that order, 480 nM and 12000 nM.
Taken in the same sequence, the figures for `CN(C)S(=O)(=O)N[C@@H](CCCCCC(=O)O)c1ncc(-c2ccc3ccccc3c2)[nH]1` were 220 nM and 26400 nM.
For the compound `CN1CC[C@@H](C(=O)N[C@@H](CCCCCC(=O)O)c2ncc(-c3ccc4ccccc4c3)[nH]2)C1`, the IC50 is 73 nM against Histone deacetylase 1 and > 25000 nM with HeLa.
Taken in the same sequence, the figures for `COc1ccc2[nH]c(C)c(CC(=O)N[C@@H](CCCCCC(=O)Nc3nncs3)c3ncc(-c4ccc5ccccc5c4)[nH]3)c2c1` were 350 nM and 4700 nM.
For the compound `COc1ccc2[nH]c(C)c(CC(=O)N[C@@H](CCCCCC(N)=O)c3ncc(-c4ccc5ccccc5c4)[nH]3)c2c1`, the result in the series with Mus musculus [5] was Active. For the same compound, the IC50 against Histone deacetylase 4 was > 10000 nM; in the series with HCT-116 [6] it was 860 nM; at Histone deacetylase 3, 250 nM; with A549, 3560 nM; in [7], 120 nM; at Histone deacetylase 8, > 5000 nM. The IC50 was determined as 160 nM at Histone deacetylase 2 and 440 nM in the series with HeLa. The Activity in the series on Mus musculus [8] is given as < 5%; with Mus musculus [11], “Non-toxic”; in the series with Mus musculus [12] it was < 5%. Moreover, in the series with HCT-116 [9], the inhibition in vivo at 100 mg/kg was 29%. Also, the maximum tolerated dose (MTD) at 336 h in series [10] amounted to 100 mg/kg.
Take `COc1ccc2[nH]c(C)c(CC(=O)N[C@@H](CCCCCC(=O)NS(=O)(=O)C(F)(F)F)c3ncc(-c4ccc5ccccc5c4)[nH]3)c2c1`: the results for the IC50 on Histone deacetylase 1 and with HeLa were 94 nM and 33500 nM, respectively.
Taken in the same sequence, the figures for `O=C(O)CCCCC[C@H](NC(=O)c1cncs1)c1ncc(-c2ccc3ccccc3c2)[nH]1` were 23 nM and 5800 nM.
As for `COc1ccc2[nH]c(C)c(CC(=O)N[C@@H](CCCCCC(=O)NO)c3ncc(-c4ccc5ccccc5c4)[nH]3)c2c1`, the half-maximal inhibitory concentration (IC50) was found to be 3 nM on Histone deacetylase 1 and 180 nM in the series with HeLa.
The like results for `CN1CC[C@H](C(=O)N[C@@H](CCCCCC(=O)O)c2ncc(-c3ccc4ccccc4c3)[nH]2)C1` were, in that order, 40 nM and > 25000 nM.
Consider `CN1CCC(C(=O)N[C@@H](CCCCCC(=O)O)c2ncc(-c3ccc4ccccc4c3)[nH]2)CC1`, for which the IC50 on Histone deacetylase 1 was found to be 35 nM; in the series with HeLa, 35000 nM.
The like results for `COc1ccc2[nH]c(C)c(CC(=O)N[C@@H](CCCCCC(=O)NS(C)(=O)=O)c3ncc(-c4ccc5ccccc5c4)[nH]3)c2c1` were, in that order, 47 nM and 8000 nM.
Consider `CONC(=O)CCCCC[C@H](NC(=O)Cc1c(C)[nH]c2ccc(OC)cc12)c1ncc(-c2ccc3ccccc3c2)[nH]1`, for which the IC50 on Histone deacetylase 1 turned out to be 34 nM; with HeLa it was 660 nM.
Taken in the same sequence, the figures for `COc1ccc2[nH]c(C)c(CC(=O)N[C@@H](CCCCCC(=O)Nc3ccccc3N)c3ncc(-c4ccc5ccccc5c4)[nH]3)c2c1` were 110 nM and 1340 nM.
The like results for `COc1ccc2[nH]c(C)c(CC(=O)N[C@@H](CCCCCC(=O)NCc3ccccc3)c3ncc(-c4ccc5ccccc5c4)[nH]3)c2c1` were, in that order, 1000 nM and 6800 nM.
Taken in the same sequence, the figures for `CNC(=O)CCCCC[C@H](NC(=O)Cc1c(C)[nH]c2ccc(OC)cc12)c1ncc(-c2ccc3ccccc3c2)[nH]1` were 120 nM and 1700 nM.
As for `COc1ccc2[nH]c(C)c(CC(=O)N[C@@H](CCCCCC(=O)Nc3ccccc3)c3ncc(-c4ccc5ccccc5c4)[nH]3)c2c1`, the IC50 at Histone deacetylase 1 was found to be 200 nM; with HeLa, 5900 nM.
Turning to `O=C(CCCCCCC(=O)Nc1ccccc1)NO` [VORINOSTAT], the Activity with Mus musculus [13] is < 5%.
At Histone deacetylase 1, `COc1ccc2[nH]c(C)c(CC(=O)N[C@@H](CCCCCC(C)=O)c3ncc(-c4ccccc4)[nH]3)c2c1` yielded an IC50 of 27 nM.
